Measurements published in ChEMBL document CHEMBL2413032, “Synthesis and evaluation of 1-[2-(4-[(11)C]methoxyphenyl)phenyl]piperazine for imaging of the serotonin 5-HT7 receptor in the rat brain” (Bioorg Med Chem, 2013).
Activity calls are given as the source filed them. No cut-off for these calls is given here.

Experiments:
Rattus norvegicus = assay: Biodistribution in Sprague-Dawley rat frontal cortex assessed as increase in uptake at 0.07 to 0.11 nmol, iv pre-treated with 3 mg/kg of SB269970 measured up to 90 mins by HPLC analysis relative to control; format: ADME, organism-based; set-up: dose 3 mg/kg, route intravenous; details: in vivo
Procedure, shortened: (§1)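 PET blocking study in male Sprague–Dawley rats under isoflurane. SB269970 3 mg/kg, in saline with 10% ethanol and 5% polysorbate 80, was given 1 min before intravenous tracer. A 90-min 3D list-mode scan (350–750 keV) followed. Regional decay-corrected SUV time-activity curves were compared with baseline animals; n = 3 per group.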

Brain [1] = assay: Biodistribution in Sprague-Dawley rat brain at 0.07 to 0.11 nmol, iv after 90 mins by HPLC analysis; format: ADME, organism-based; details: in vivo, 1.5 h
Procedure, shortened: (§2)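 Small-animal PET in male Sprague–Dawley rats (220–240 g, 7 weeks) under isoflurane (5% induction, 1–2% maintenance). A 90-min 3D list-mode emission scan (350–750 keV) started immediately after intravenous tracer injection, framed 4 × 1, 8 × 2, 14 × 5 min. Regional uptake was decay-corrected to injection time and expressed as SUV normalized to injected radioactivity and body weight; n = 3.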

[2] = Drug metabolism in Sprague-Dawley rat brain assessed as intact form at 0.07 to 0.11 nmol, iv after 60 mins by HPLC analysis; format: ADME, organism-based; details: read-out: Stability
Procedure, shortened: (§3)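 At 15 and 60 min after intravenous tracer, rat plasma and brain were taken. Brain was homogenized in ice-cold MeCN/H2O (1:1) and centrifuged 15,000 rpm, 2 min, 4 °C. Supernatants were run on radio-HPLC (C18, 4.6 × 250 mm; MeCN/H2O/TFA 4/6/0.05; 1.0 mL/min). Intact fraction = decay-corrected tracer peak area / total peak area × 100.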

[3] = Drug metabolism in Sprague-Dawley rat brain assessed as intact form at 0.07 to 0.11 nmol, iv after 15 mins by HPLC analysis; format: ADME, organism-based; details: read-out: Stability; procedure, shortened: as §3
[4] = Drug metabolism in Sprague-Dawley rat plasma assessed as intact form at 0.07 to 0.11 nmol, iv after 60 mins by HPLC analysis; format: ADME, organism-based; details: read-out: Stability; procedure, shortened: as §3
[5] = Drug metabolism in Sprague-Dawley rat plasma assessed as intact form at 0.07 to 0.11 nmol, iv after 15 mins by HPLC analysis; format: ADME, organism-based; details: read-out: Stability; procedure, shortened: as §3
Brain [6] = assay: Biodistribution in Sprague-Dawley rat brain at 0.07 to 0.11 nmol, iv after 3 to 5 mins by HPLC analysis; format: ADME, organism-based; details: in vivo; procedure, shortened: as §2
[7] = n-Octanol-sodium phosphate buffer partition coefficient, log D of the compound at pH 7.4 by shake flask method; format: physicochemical
Procedure, shortened: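 Shake flask: [11C]tracer (about 150,000 cpm) was mixed with n-octanol (3.0 g) and 0.1 M sodium phosphate-buffered saline, pH 7.40 (3.0 g). The mix was vortexed 3 min at room temperature and centrifuged 3500 rpm for 5 min; n = 3.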

Cerebellum = assay: Biodistribution in Sprague-Dawley rat cerebellum assessed as increase in uptake at 0.07 to 0.11 nmol, iv pre-treated with 3 mg/kg of SB269970 measured up to 90 mins by HPLC analysis relative to control; format: ADME, organism-based; set-up: dose 3 mg/kg, route intravenous; details: in vivo; procedure, shortened: as §1
Thalamus = assay: Biodistribution in Sprague-Dawley rat thalamus assessed as increase in uptake at 0.07 to 0.11 nmol, iv pre-treated with 3 mg/kg of SB269970 measured up to 90 mins by HPLC analysis relative to control; format: ADME, organism-based; set-up: dose 3 mg/kg, route intravenous; details: in vivo; procedure, shortened: as §1
Hippocampus = assay: Biodistribution in Sprague-Dawley rat hippocampus assessed as increase in uptake at 0.07 to 0.11 nmol, iv pre-treated with 3 mg/kg of SB269970 measured up to 90 mins by HPLC analysis relative to control; format: ADME, organism-based; set-up: dose 3 mg/kg, route intravenous; details: in vivo; procedure, shortened: as §1
[8] = biological target: 5-hydroxytryptamine receptor 7 (Rattus norvegicus) (UniProt P32305); assay: Binding affinity to 5-HT7 in Sprague-Dawley rat brain assessed as reduction in total radioactivity at 1 nM after 30 mins by autoradiography in presence of SB269970; details: tested as the 11C-labelled form
Procedure, shortened: (§4)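 Frozen sagittal male Sprague–Dawley rat brain sections were preincubated 3 × 5 min in 50 mM Tris–HCl, pH 7.4, at room temperature. They were then incubated 30 min at room temperature in fresh buffer with 1 nM [11C]tracer, alone or with unlabeled ligand or SB269970 added to define specific binding. Sections were washed 3 × 5 min in cold buffer, dipped in cold water and air-dried. Imaging-plate photo-stimulated luminescence was read in regions of interest; n = 4.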

[9] = biological target: 5-hydroxytryptamine receptor 7 (Rattus norvegicus) (UniProt P32305); assay: Binding affinity to 5-HT7 in Sprague-Dawley rat brain assessed as reduction in total radioactivity at 1 nM after 30 mins by autoradiography in presence of unlabelled compound; details: tested as the 11C-labelled form; procedure, shortened: as §4
[10] = biological target: T1, 5-hydroxytryptamine receptor 1A (Rattus norvegicus) (UniProt P19327); assay: Binding affinity to 5-HT1A in Sprague-Dawley rat cerebral cortex at 1 nM after 30 mins by autoradiography; format: tissue-based; details: tested as the 11C-labelled form
T1 sequence (whole entry): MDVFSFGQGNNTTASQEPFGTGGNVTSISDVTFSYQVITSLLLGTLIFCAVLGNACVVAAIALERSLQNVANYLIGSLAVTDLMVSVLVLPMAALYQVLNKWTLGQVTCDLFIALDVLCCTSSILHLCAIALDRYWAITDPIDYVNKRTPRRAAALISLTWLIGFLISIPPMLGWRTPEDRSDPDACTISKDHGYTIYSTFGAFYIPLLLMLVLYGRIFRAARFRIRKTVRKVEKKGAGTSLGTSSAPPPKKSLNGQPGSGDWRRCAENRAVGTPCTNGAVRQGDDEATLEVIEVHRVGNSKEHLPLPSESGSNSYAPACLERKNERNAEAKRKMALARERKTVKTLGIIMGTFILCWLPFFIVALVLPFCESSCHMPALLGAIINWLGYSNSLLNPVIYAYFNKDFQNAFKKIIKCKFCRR

[11] = biological target: T1, 5-hydroxytryptamine receptor 1A (Rattus norvegicus); assay: Binding affinity to 5-HT1A in Sprague-Dawley rat hippocampus at 1 nM after 30 mins by autoradiography; format: tissue-based; details: tested as the 11C-labelled form
[12] = biological target: 5-hydroxytryptamine receptor 7 (Rattus norvegicus) (UniProt P32305); assay: Binding affinity to 5-HT7 in Sprague-Dawley rat straitum at 1 nM after 30 mins by autoradiography; details: tested as the 11C-labelled form; procedure, shortened: as §4
[13] = biological target: 5-hydroxytryptamine receptor 7 (Rattus norvegicus) (UniProt P32305); assay: Binding affinity to 5-HT7 in Sprague-Dawley rat pons/medulla at 1 nM after 30 mins by autoradiography; details: tested as the 11C-labelled form; procedure, shortened: as §4
[14] = biological target: 5-hydroxytryptamine receptor 7 (Rattus norvegicus) (UniProt P32305); assay: Binding affinity to 5-HT7 in Sprague-Dawley rat cerebellum at 1 nM after 30 mins by autoradiography; details: tested as the 11C-labelled form; procedure, shortened: as §4
[15] = biological target: 5-hydroxytryptamine receptor 7 (Rattus norvegicus) (UniProt P32305); assay: Binding affinity to 5-HT7 in Sprague-Dawley rat thalamus at 1 nM after 30 mins by autoradiography; details: tested as the 11C-labelled form; procedure, shortened: as §4
[16] = biological target: 5-hydroxytryptamine receptor 7 (Rattus norvegicus, UniProt P32305); assay: Binding affinity to 5-HT7 in rat brain; format: tissue-based
[17] = biological target: T1, 5-hydroxytryptamine receptor 1A (Rattus norvegicus); assay: Binding affinity to 5-HT1A in Sprague-Dawley rat hippocampus after 30 mins by autoradiography; format: tissue-based
[18] = biological target: T1, 5-hydroxytryptamine receptor 1A (Rattus norvegicus); assay: Binding affinity to 5-HT1A in Sprague-Dawley rat frontal cortex after 30 mins by autoradiography; format: tissue-based

5-hydroxytryptamine receptor 7 (Rattus norvegicus), sequence (P32305 whole entry): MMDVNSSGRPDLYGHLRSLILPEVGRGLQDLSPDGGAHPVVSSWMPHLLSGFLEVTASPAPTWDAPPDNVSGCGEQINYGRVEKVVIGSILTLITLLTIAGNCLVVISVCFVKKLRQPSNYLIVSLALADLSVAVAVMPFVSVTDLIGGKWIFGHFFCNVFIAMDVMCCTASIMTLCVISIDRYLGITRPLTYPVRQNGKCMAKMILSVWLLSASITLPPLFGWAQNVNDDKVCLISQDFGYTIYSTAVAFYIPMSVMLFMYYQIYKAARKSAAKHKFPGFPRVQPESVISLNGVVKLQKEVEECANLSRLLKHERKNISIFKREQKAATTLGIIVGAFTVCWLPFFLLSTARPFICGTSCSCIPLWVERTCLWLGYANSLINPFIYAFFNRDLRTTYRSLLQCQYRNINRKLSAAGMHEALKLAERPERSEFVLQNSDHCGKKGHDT
5-hydroxytryptamine receptor 7, sequence (P32305 whole entry): as above

Structure (SMILES): [11CH3]Oc1ccc(-c2ccccc2N2CCNCC2)cc1
- fold change (FC) (Rattus norvegicus): 2
- Drug uptake (Brain [1]): 20%
- remaining at 1 h [2]: 69%
- remaining at 0.25 h [3]: 91%
- remaining at 1 h [4]: 30%
- remaining at 0.25 h [5]: 51%
- SUV (Brain [6]): 1.2
- logD [7]: 1.67
- fold change (FC) (Cerebellum): 2
- fold change (FC) (Thalamus): 2
- fold change (FC) (Hippocampus): 2

Structure (SMILES): COc1ccc(-c2ccccc2N2CCNCC2)cc1
- Activity [8]: inactive
- Activity [9]: inactive
- Activity [10]: inactive
- Activity [11]: inactive
- Activity [12]: Active
- Activity [13]: Active
- Activity [14]: Active
- Activity [15]: Active
- Ki [16]: 2.6 nM
- Bmax [17]: 5 nM
- Bmax [18]: 5 nM
